The values that follow come from ChEMBL document CHEMBL3774386, “Synthesis and structure activity relationship investigation of triazolo[1,5-a]pyrimidines as CB2 cannabinoid receptor inverse agonists” (Eur J Med Chem, 2016).

For orientation: EC50 means the concentration at which the effect is half-maximal. A word on the Ki: it is a measure of affinity in units of concentration, obtained from inhibition or displacement. The low end stands for tighter binding, the high end for weaker binding. As a reminder, the Emax is the size of the effect at its maximum, as opposed to the concentration needed. For orientation: IC50 means the concentration at which inhibition is half-maximal.

T1 sequence (P34972 whole entry): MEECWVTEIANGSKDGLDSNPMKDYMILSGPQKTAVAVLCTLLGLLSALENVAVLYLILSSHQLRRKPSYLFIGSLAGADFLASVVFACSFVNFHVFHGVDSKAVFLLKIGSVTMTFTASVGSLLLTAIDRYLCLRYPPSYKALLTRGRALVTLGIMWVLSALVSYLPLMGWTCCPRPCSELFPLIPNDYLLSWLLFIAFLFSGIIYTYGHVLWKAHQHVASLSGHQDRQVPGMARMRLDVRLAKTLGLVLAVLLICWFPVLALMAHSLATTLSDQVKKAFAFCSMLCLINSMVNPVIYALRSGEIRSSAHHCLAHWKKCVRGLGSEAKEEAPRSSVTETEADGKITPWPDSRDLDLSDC

One experiment concerns the target T1, Cannabinoid receptor 2 (Homo sapiens, UniProt P34972). The experiment can be described thus: Inverse agonist activity at human CB2 receptor transfected in CHO cells assessed as increase in forksolin stimulated cAMP production by scintillation counting analysis. Type of experiment: functional, cell-based. In a few lines: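 Human CB2-transfected CHO cells detached with trypsin, 1 × 10^6 cells/assay, with forskolin and compound over a concentration curve. cAMP measured by [3H]-cAMP competition: 150 min at 4 °C, charcoal, centrifugation, supernatant counted. Expressed as % increase of forskolin-stimulated cAMP and fitted for EC50; three independent experiments in duplicate.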
(cAMP levels reflect the balance of adenylyl cyclase and phosphodiesterase activity.)
With `CCCCCn1cc(C(=O)NC23CC4CC(CC(C4)C2)C3)c(=O)n2nc(N3CCOCC3)nc12`, the EC50 is 670 nM.

In a further experiment the target is Cannabinoid receptor 1 (Homo sapiens, UniProt P21554). The experiment can be described thus: Displacement of [3H]CP-55,940 from human CB1 receptor expressed in CHO cell membranes after 90 mins by scintillation counting analysis. A general note: Loss of bound radioactivity is the signal in a displacement assay; it reports binding, not function.
Cannabinoid receptor 1, sequence (P21554 whole entry): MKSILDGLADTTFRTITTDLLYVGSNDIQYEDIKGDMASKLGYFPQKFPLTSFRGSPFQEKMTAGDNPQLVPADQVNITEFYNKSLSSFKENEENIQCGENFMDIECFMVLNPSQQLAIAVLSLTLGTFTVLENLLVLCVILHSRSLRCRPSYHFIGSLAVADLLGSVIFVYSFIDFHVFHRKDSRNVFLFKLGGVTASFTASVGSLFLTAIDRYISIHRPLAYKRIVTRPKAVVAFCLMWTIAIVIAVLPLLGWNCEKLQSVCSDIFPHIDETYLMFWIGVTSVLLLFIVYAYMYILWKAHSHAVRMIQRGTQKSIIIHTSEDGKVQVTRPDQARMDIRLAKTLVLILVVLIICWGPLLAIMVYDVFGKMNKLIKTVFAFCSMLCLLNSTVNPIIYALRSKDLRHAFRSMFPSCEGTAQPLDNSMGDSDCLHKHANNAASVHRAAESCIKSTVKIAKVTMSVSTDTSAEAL
As for `CCCCCn1cc(C(=O)NC2CCCCCC2)c(=O)n2ncnc12`, the affinity, expressed as Ki, was 717 nM.
Same read-out and setting: under `C=CCN(CC=C)c1nc2n(CCCCC)cc(C(=O)NC3CCCCC3)c(=O)n2n1` stands more than 10000 nM; under `CCCCCn1cc(C(=O)NC2CCCCC2)c(=O)n2nc(C)nc12`, 488 nM.
Turning to `CCCCCn1cc(C(=O)NC23CC4CC(CC(C4)C2)C3)c(=O)n2nc(-c3cccnc3)nc12`, the inhibitory constant (Ki) is more than 10000 nM.
Still for that read-out and setting: for `C=CCN(CC=C)c1nc2n(CCCCC)cc(C(=O)NC34CC5CC(CC(C5)C3)C4)c(=O)n2n1` the value was more than 10000 nM; for `CCCCCn1cc(C(=O)NC2CCCCCC2)c(=O)n2nc(N3CCN(C)CC3)nc12`, more than 10000 nM; for `CCCCCn1cc(C(=O)NC2CCCCC2)c(=O)n2nc(N3CCOCC3)nc12`, more than 10000 nM.
`CCCCCn1cc(C(=O)NC2CCCCCC2)c(=O)n2nc(N3CCOCC3)nc12`: the Ki was more than 10000 nM.
Still for that read-out and setting: for `CCCCCn1cc(C(=O)NC2CCCCC2)c(=O)n2nc(N3CCN(C)CC3)nc12` the value was more than 10000 nM.
Still for that read-out and setting: under `CCCCCn1cc(C(=O)NC2CCCCC2)c(=O)n2nc(-c3ccc(Cl)cc3)nc12` stands 4720 nM.
The same measure, in the same setting: for `CCCCCn1cc(C(=O)NC2CCCCC2)c(=O)n2nc(SC)nc12` the value was more than 10000 nM; for `CCCCCn1cc(C(=O)NC2CCCCC2)c(=O)n2nc(N(C)Cc3ccccc3)nc12`, more than 10000 nM; for `CCCCCn1cc(C(=O)NC2CCCCC2)c(=O)n2nc(-c3ccc(OC)cc3)nc12`, 5850 nM.
For the molecule `CCCCCn1cc(C(=O)NC23CC4CC(CC(C4)C2)C3)c(=O)n2nc(N3CCOCC3)nc12`, the inhibition constant Ki is more than 10000 nM.

For a further experiment, the system named is CHO. Kind of experiment: Selectivity ratio of Ki for human CB1 receptor expressed in CHO cell membranes to Ki for human CB2 receptor expressed in CHO cell membranes. Type of experiment: cell-based. In a few lines: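 CHO membranes with human CB1 or CB2 in 50 mM Tris-HCl, 0.5% BSA, pH 7.4, 5 mM MgCl2, with 1 mM (CB1) or 2.5 mM (CB2) EDTA. Competition against 0.5 nM [3H]CP-55,940 at 30 °C for 90 min (CB1) or 60 min (CB2). GF/C filtration, scintillation counting. Ki from IC50 by Cheng–Prusoff; mean ± SEM, n = 4.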
For the molecule `CCCCCn1cc(C(=O)NC2CCCCCC2)c(=O)n2ncnc12`, the Ratio Ki was 1.
The same measure, in the same setting: for `C=CCN(CC=C)c1nc2n(CCCCC)cc(C(=O)NC3CCCCC3)c(=O)n2n1` the value was more than 7; for `CCCCCn1cc(C(=O)NC2CCCCC2)c(=O)n2nc(C)nc12`, 1; for `CCCCCn1cc(C(=O)NC23CC4CC(CC(C4)C2)C3)c(=O)n2nc(-c3cccnc3)nc12`, more than 44.
In the case of `C=CCN(CC=C)c1nc2n(CCCCC)cc(C(=O)NC34CC5CC(CC(C5)C3)C4)c(=O)n2n1`, the Ratio Ki was more than 63.
On the same count and under the same terms, under `CCCCCn1cc(C(=O)NC2CCCCCC2)c(=O)n2nc(N3CCN(C)CC3)nc12` stands more than 10.
The same measure, in the same setting: for `CCCCCn1cc(C(=O)NC2CCCCCC2)c(=O)n2nc(N3CCOCC3)nc12` the value was more than 18; for `CCCCCn1cc(C(=O)NC2CCCCC2)c(=O)n2nc(N3CCN(C)CC3)nc12`, more than 188; for `CCCCCn1cc(C(=O)NC2CCCCC2)c(=O)n2nc(-c3ccc(Cl)cc3)nc12`, 40.
For `CCCCCn1cc(C(=O)NC2CCCCC2)c(=O)n2nc(SC)nc12`, the Ratio Ki was more than 14.
The same measure, in the same setting: under `CCCCCn1cc(C(=O)NC2CCCCC2)c(=O)n2nc(N(C)Cc3ccccc3)nc12` stands more than 7; under `CCCCCn1cc(C(=O)NC2CCCCC2)c(=O)n2nc(-c3ccc(OC)cc3)nc12`, 61.
Same read-out and setting: under `CCCCCn1cc(C(=O)NC23CC4CC(CC(C4)C2)C3)c(=O)n2nc(N3CCOCC3)nc12` stands 140.

The target of a further experiment is T1, Cannabinoid receptor 2. Kind of experiment: Displacement of [3H]CP-55,940 from human CB2 receptor expressed in CHO cell membranes after 60 mins by scintillation counting analysis.
In turn, `CCCCCn1cc(C(=O)NC2CCCCCC2)c(=O)n2ncnc12` showed a Ki of 514 nM.
Same read-out and setting: for `C=CCN(CC=C)c1nc2n(CCCCC)cc(C(=O)NC3CCCCC3)c(=O)n2n1` the value was 1350 nM.
On the same count and under the same terms, for `CCCCCn1cc(C(=O)NC2CCCCC2)c(=O)n2nc(C)nc12` the value was 674 nM; for `CCCCCn1cc(C(=O)NC23CC4CC(CC(C4)C2)C3)c(=O)n2nc(-c3cccnc3)nc12`, 228 nM; for `C=CCN(CC=C)c1nc2n(CCCCC)cc(C(=O)NC34CC5CC(CC(C5)C3)C4)c(=O)n2n1`, 158 nM.
`CCCCCn1cc(C(=O)NC2CCCCCC2)c(=O)n2nc(N3CCN(C)CC3)nc12` registered an inhibition constant (Ki) of 982 nM.
The same measure, in the same setting: for `CCCCCn1cc(C(=O)NC2CCCCC2)c(=O)n2nc(N3CCOCC3)nc12` the value was more than 10000 nM; for `CCCCCn1cc(C(=O)NC2CCCCCC2)c(=O)n2nc(N3CCOCC3)nc12`, 566 nM.
Take `CCCCCn1cc(C(=O)NC2CCCCC2)c(=O)n2nc(N3CCN(C)CC3)nc12`: the inhibition constant Ki is more than 10000 nM.
Same read-out and setting: under `CCCCCn1cc(C(=O)NC2CCCCC2)c(=O)n2nc(-c3ccc(Cl)cc3)nc12` stands 117 nM; under `CCCCCn1cc(C(=O)NC2CCCCC2)c(=O)n2nc(SC)nc12`, 716 nM; under `CCCCCn1cc(C(=O)NC2CCCCC2)c(=O)n2nc(N(C)Cc3ccccc3)nc12`, 1330 nM.
With `CCCCCn1cc(C(=O)NC2CCCCC2)c(=O)n2nc(-c3ccc(OC)cc3)nc12`, the affinity, expressed as Ki, was 96 nM.
Consider `CCCCCn1cc(C(=O)NC23CC4CC(CC(C4)C2)C3)c(=O)n2nc(N3CCOCC3)nc12`, for which the inhibitory constant (Ki) stood at 53 nM.

The target in the next experiment is T1, Cannabinoid receptor 2. The experiment can be described thus: Inverse agonist activity at human CB2 receptor transfected in CHO cells assessed as increase in forksolin stimulated cAMP production at 10 uM by scintillation counting analysis relative to control. Type of experiment: functional, cell-based.
Regarding `Cc1c(C(=O)c2cccc3ccccc23)c2cccc3c2n1[C@H](CN1CCOCC1)CO3`, the Emax amounted to 132%.
For the molecule `CCCCCn1cc(C(=O)NC23CC4CC(CC(C4)C2)C3)c(=O)n2nc(N3CCOCC3)nc12`, the maximal effect (Emax) came out at 132%.

In a further experiment the target is T1, Cannabinoid receptor 2. Kind of experiment: Inverse agonist activity at human CB2 receptor transfected in CHO cells assessed as increase in forksolin stimulated cAMP production at 1 uM by scintillation counting analysis relative to control. Type of experiment: functional, cell-based.
Take `Cc1c(C(=O)c2cccc3ccccc23)c2cccc3c2n1[C@H](CN1CCOCC1)CO3`: the maximum response (Emax) was 53%.
Regarding `CCCCCn1cc(C(=O)NC23CC4CC(CC(C4)C2)C3)c(=O)n2nc(N3CCOCC3)nc12`, the maximum response (Emax) was 53%.

Another experiment has as its target T1, Cannabinoid receptor 2. Kind of experiment: Antagonist activity at human CB2 receptor transfected in CHO cells assessed as inhibition of WIN 55,212-2 mediated suppression of forksolin induced cAMP production by scintillation counting analysis. Format: functional, cell-based. In a few lines: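 Human CB2-transfected CHO cells, 1 × 10^6 cells/assay, forskolin-stimulated, with WIN 55,212-2 (20 nM) plus compound over a concentration range. cAMP read by [3H]-cAMP competition: 150 min at 4 °C, charcoal separation, scintillation counting. IC50 derived from reversal of the WIN 55,212-2 inhibition; mean ± SEM of three experiments in duplicate.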
With `CCCCCn1cc(C(=O)NC23CC4CC(CC(C4)C2)C3)c(=O)n2nc(N3CCOCC3)nc12`, the IC50 stood at 162 nM.
